Active and inactive are the calls of the source. No cut-off for these calls is given here.

Experiment [1] addresses L-lactate dehydrogenase A chain (Bos taurus, UniProt P19858). Put plainly: Inhibition of bovine heart LDHA.
Experiment [2] deals with MG-63. Put plainly: Growth inhibition of human MG63 cells at 10 uM after 72 hrs by MTT assay relative to control. The conditions noted are these: for inhibition of growth at 10 µM: MG-63, 72 h, read-out: GI. The class given is functional. In outline:
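MG-63 cells (2500/well) were plated overnight. 10 μL of 100 μM working solution in PBS, diluted from 40 mM stock, was added for 72 h. MTT was added for 4 h, the solvent replaced with DMSO, and OD570 read as percent growth inhibition.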
Background: Tetrazolium assays rely on reduction of a dye to a coloured formazan, in cell work by metabolically active cells.

Experiment [3] has as its target T1, L-lactate dehydrogenase A chain (Homo sapiens, UniProt P00338). In words: Binding affinity to LDHA (unknown origin) by ITC analysis. In outline: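 LDHA diluted to 10 μM in 50 mM Hepes pH 7.2, 100 mM NaCl, 2 mM DTT, 1% DMSO (250 μL in cell); ligand at 100 μM in the same buffer titrated in 2.5 μL injections at 25 °C. One-site model fit gives the binding parameters.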
(In general: In ITC the heat of successive injections is recorded.)

Experiment [4] deals with MG-63. Put plainly: Growth inhibition of human MG63 cells after 72 hrs by MTT assay. The conditions noted are these: MG-63, 72 h. The format is functional, cell-based. In outline:
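MG-63 cells (2500/well), grown in DMEM with 10% FBS at 37 °C and 5% CO2, plated overnight. They were then exposed for 72 h to eight concentrations (400 to 3.1 μM as listed), diluted in PBS from 40 mM stocks. MTT was added for 4 h and the formazan dissolved in DMSO, with OD read at 570 nm. EC50 is the mean of three independent experiments; cisplatin was the positive control.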

The subject of experiment [5] is MG-63. In words: Induction of apoptosis in human MG63 cells assessed as viable cells at 2 uM after 24 hrs by annexin V-FITC/propidium iodide staining-based flow cytometric analysis (reference value: 95.2%). The format is functional. The conditions noted are these: MG-63, 24 h, read-out: Activity.
In experiment [6] the test system is MG-63. Put plainly: Induction of apoptosis in human MG63 cells assessed as early apoptotic cells at 2 uM after 24 hrs by annexin V-FITC/propidium iodide staining-based flow cytometric analysis (reference value: 0.8%). The format is functional. On the technique in general: Flow cytometry measures light scatter and fluorescence of single cells or particles in a stream.

Experiment [7] deals with MG-63. In words: Induction of apoptosis in human MG63 cells assessed as late apoptotic cells at 2 uM after 24 hrs by annexin V-FITC/propidium iodide staining-based flow cytometric analysis (reference value: 3.2%). The format is functional.
In experiment [8] the test system is MG-63. Put plainly: Induction of apoptosis in human MG63 cells assessed as necrotic cells at 2 uM after 24 hrs by annexin V-FITC/propidium iodide staining-based flow cytometric analysis (reference value: 0.8%). The class given is functional.
In experiment [9] the test system is MG-63. Put plainly: Induction of apoptosis in human MG63 cells assessed as viable cells at 5 uM after 24 hrs by annexin V-FITC/propidium iodide staining-based flow cytometric analysis (reference value: 95.2%). The class given is functional. The conditions noted are these: MG-63, 24 h, read-out: Activity.
Experiment [10] has as its system MG-63. In words: Induction of apoptosis in human MG63 cells assessed as early apoptotic cells at 5 uM after 24 hrs by annexin V-FITC/propidium iodide staining-based flow cytometric analysis (reference value: 0.8%). The format is functional.
The test system of experiment [11] is MG-63. In words: Induction of apoptosis in human MG63 cells assessed as late apoptotic cells at 5 uM after 24 hrs by annexin V-FITC/propidium iodide staining-based flow cytometric analysis (reference value: 3.2%). The class given is functional.
Experiment [12] deals with MG-63. In words: Induction of apoptosis in human MG63 cells assessed as necrotic cells at 5 uM after 24 hrs by annexin V-FITC/propidium iodide staining-based flow cytometric analysis (reference value: 0.8%). The class given is functional.
Experiment [13] concerns MG-63. In words: Induction of apoptosis in human MG63 cells assessed as viable cells at 10 uM after 24 hrs by annexin V-FITC/propidium iodide staining-based flow cytometric analysis (reference value: 95.2%). The class given is functional. The conditions noted are these: MG-63, 24 h, read-out: Activity.
In experiment [14] the test system is MG-63. Put plainly: Induction of apoptosis in human MG63 cells assessed as early apoptotic cells at 10 uM after 24 hrs by annexin V-FITC/propidium iodide staining-based flow cytometric analysis (reference value: 0.8%). The format is functional.
Experiment [15] has as its system MG-63. Put plainly: Induction of apoptosis in human MG63 cells assessed as late apoptotic cells at 10 uM after 24 hrs by annexin V-FITC/propidium iodide staining-based flow cytometric analysis (reference value: 3.2%). The format is functional.
Experiment [16] deals with MG-63. Put plainly: Induction of apoptosis in human MG63 cells assessed as necrotic cells at 10 uM after 24 hrs by annexin V-FITC/propidium iodide staining-based flow cytometric analysis (reference value: 0.8%). The format is functional.
For experiment [17], the system named is MG-63. Put plainly: Induction of apoptosis in human MG63 cells after 24 hrs by annexin V-FITC/propidium iodide staining-based flow cytometric analysis. The format is functional, cell-based.
Experiment [18] concerns the target T1, L-lactate dehydrogenase A chain. Put plainly: Inhibition of LDHA in human MG63 cells assessed as decrease in lactate levels after 4 hrs. The class given is cell-based. In outline: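 MG-63 cells (3×10^5/well, 6-well) were plated overnight and treated for 4 h at 2, 5, 8, 10 and 12 μM, with 10 μM for the reference. Medium was centrifuged for 5 min and 1 mL assayed for lactate on a Nova Bioprofile Flex analyzer. IC50 was derived from the dose-response.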

Experiment [19] has the same target. Put plainly: Inhibition of LDHA in human MG63 cells assessed as increase in oxygen consumption rate at 2 to 10 uM after 6 hrs by XF24 extracellular flux analyzer based assay. The format is cell-based. Summed up:
(§1)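 MG-63 cells (30 000/well) were pretreated for 6 h with a range of concentrations. OCR and ECAR were then measured on the XF24 extracellular flux analyzer.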

For experiment [20] the target is unchanged. Put plainly: Inhibition of LDHA in human MG63 cells assessed as decrease in extracellular acidification rate at 2 to 10 uM after 6 hrs by XF24 extracellular flux analyzer based assay. The class given is cell-based. In outline: as §1
Experiment [21] shares this target. In words: Inhibition of human LDHA using pyruvate as substrate by monitoring the disappearance of NADH relative to control.
Experiment [22] has the same target. In words: Inhibition of human LDHA at 2 uM using pyruvate as substrate by monitoring the disappearance of NADH relative to control.

With `NC(=O)C(=O)O` [OXAMATE], the Ki in [1] came to 136000 nM.

Regarding `COc1c(C)c2c(c(O)c1C/C=C(\C)CCC(=O)NCc1ccc(Cl)cc1)C(=O)OC2`, the “growth inhibition (GI)” value in the experiment on MG-63 [2] was “inactive”.

In the case of `COC(=O)C[C@H](c1cccc(O)c1)c1oc(CSc2ccccc2OC)cc(=O)c1O`, the inhibition of growth at 10 µM in the experiment with MG-63 [2] is 68.9%.

`COCc1cc(=O)c(O)c([C@@H](CC(N)=O)c2cc3ccccc3n(CC(C)C)c2=O)o1` registered a Kd in [3] of 950 nM. For the same molecule, the inhibition of growth at 10 µM in the experiment with MG-63 [2] was determined as 88.7%. In addition, in the experiment on MG-63 [4], the EC50 was 3350 nM. Further, the viability at 2 µM with MG-63 [5] came to 94%. For the same molecule, the Activity was found to be 1% in the experiment with MG-63 [6]; 4.4% in the experiment on MG-63 [7]; 0.6% with MG-63 [8]; 4.2% in the experiment on MG-63 [10]; 5.8% with MG-63 [11]; 0.7% with MG-63 [12]. Further, the Activity with MG-63 [14] is 3%; with MG-63 [15], 12.9%; with MG-63 [16] it was 1.2%; with MG-63 [17], “Dose-dependent effect”. Besides, the viability at 5 µM with MG-63 [9] came out at 89.3%. Further, the viability at 10 µM in the experiment with MG-63 [13] came to 82.9%. In addition, the figures for the IC50 in experiment [18] and in experiment [21] were 7190 nM and 330 nM, respectively. Besides, the inhibition result was “Dose-dependent effect” in experiment [18], “Dose-dependent effect” in experiment [19] and 94% in experiment [22]. The inhibition result in [20] is “Active”.

As to `O=C1CC(c2c(Cl)cccc2Cl)CC(O)=C1Sc1ccccc1Cl` (stereo not given), the “growth inhibition (GI)” value in the experiment on MG-63 [2] is “inactive”. Moreover, the IC50 in experiment [21] was 2370 nM.

For the molecule `CCOC(=O)C[C@H](c1cc(OC)c2c(c1)OCCO2)c1oc(CO)cc(=O)c1O`, in the experiment on MG-63 [2], the inhibition of growth at 10 µM came out at 67.8%. The same molecule yielded an inhibition in experiment [22] of 71%.

Turning to `Cc1cc(=O)c(O)c([C@H](CC(=O)N2CCc3c([nH]c4ccccc34)C2)c2ccnc3ccccc23)o1`, the inhibition of growth at 10 µM with MG-63 [2] is 48.7%.

The term Ki denotes the dissociation constant of the complex between target and ligand, obtained from inhibition or displacement. The low end stands for tighter binding, the high end for weaker binding. What is called Kd is a measure of binding affinity in units of concentration. A higher Kd goes with a looser complex. For orientation: EC50 means the concentration needed to bring the measured effect to its halfway point. A higher EC50 goes with a need for much substance. Broadly, the IC50 is the concentration that gives 50% inhibition. One may read the inhibition as the drop in the measured response relative to a control, in per cent.
